From ChEMBL document CHEMBL5390324, “Synthesis of 9-Cinnamyl-9H-purine Derivatives as Novel TLR4/MyD88/NF-κB Pathway Inhibitors for Anti-inflammatory Effects” (ACS Med Chem Lett, 2023)
Active and inactive are the calls of the source. No cut-off for these calls is given here.

How the values were obtained:
RAW264.7 [1] = test: Antiinflammatory activity in mouse RAW264.7 cells assessed as inhibition of LPS-stimulated nitric oxide production at 20 uM preincubated for 2 hrs followed by LPS stimulation for 24 hrs by Griess reagent based assay relative to control; assay type: functional; conditions: time 26 hrs
Method in brief: (§1)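 RAW264.7 cells pretreated 2 h with compound, then LPS (500 ng/mL) 24 h. Nitrite in culture supernatant measured with Griess reagent (1% sulfanilamide in 5% H3PO4, 0.1% N-(1-naphthyl)ethylenediamine dihydrochloride). Inhibition % as mean ± SEM of triplicates; negative values denote enhancement of NO.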

RAW264.7 [2] = test: Antiinflammatory activity in mouse RAW264.7 cells assessed as inhibition of LPS-stimulated nitric oxide production at 10 uM preincubated for 2 hrs followed by LPS stimulation for 24 hrs by Griess reagent based assay relative to control; assay type: functional; conditions: time 26 hrs; method in brief: as §1
RAW264.7 [3] = test: Antiinflammatory activity in mouse RAW264.7 cells assessed as inhibition of LPS-stimulated nitric oxide production preincubated for 2 hrs followed by LPS stimulation for 24 hrs by Griess reagent based assay; assay type: functional, cell-based; conditions: for inhibition: time 26.0 hrs; method in brief: as §1
RAW264.7 [4] = test: Antiinflammatory activity in mouse RAW264.7 cells assessed as inhibition of nitric oxide production incubated for 2 hrs by Griess reagent based assay; assay type: functional, cell-based; method in brief: as §1
RAW264.7 [5] = test: Cytotoxicity against mouse RAW264.7 cells at 3 to 30 uM by MTS assay; assay type: toxicity, cell-based; conditions: raw264.7, 30 µM, dose 3-30 µM
Method in brief: (§2)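 MTS viability assay in RAW264.7 and 293T cells at 3, 10 and 30 μM.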

HEK-293T [6] = test: Cytotoxicity against HEK293T cells at 3 to 30 uM by MTS assay; assay type: toxicity, cell-based; conditions: human, dose 3-30 µM; method in brief: as §2
RAW264.7 [7] = test: Antiinflammatory activity in LPS-stimulated mouse RAW264.7 cells assessed as inhibition in IL-6 level at 3 to 30 uM preincubated for 2 hrs followed by LPS stimulation for 24 hrs by ELISA; assay type: functional, cell-based; conditions: dose 3-30 µM, time 26.0 hrs
Method in brief: (§3)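 RAW264.7 macrophages pretreated 2 h with compound, or Bay11-7082 as positive control, then LPS (500 ng/mL) for 24 h. IL-6, IL-1β and TNF-α in supernatants quantified by ELISA. Mean ± SEM.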

RAW264.7 [8] = test: Antiinflammatory activity in LPS-stimulated mouse RAW264.7 cells assessed as inhibition in IL-1beta level at 3 to 30 uM preincubated for 2 hrs followed by LPS stimulation for 24 hrs by ELISA; assay type: functional, cell-based; conditions: dose 3-30 µM, time 26.0 hrs; method in brief: as §3
RAW264.7 [9] = test: Antiinflammatory activity in LPS-stimulated mouse RAW264.7 cells assessed as inhibition in TNF-alpha level at 3 to 30 uM preincubated for 2 hrs followed by LPS stimulation for 24 hrs by ELISA; assay type: functional, cell-based; conditions: dose 3-30 µM, time 26.0 hrs; method in brief: as §3
RAW264.7 [10] = test: Antiinflammatory activity in LPS-stimulated mouse RAW264.7 cells assessed as reduction in iNOS level at 10 to 30 uM preincubated for 2 hrs followed by LPS stimulation for 20 hrs by Western blot analysis; assay type: functional, cell-based; conditions: dose 10-30 µM, time 22.0 hrs
Method in brief: (§4)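 RAW264.7 cells pretreated 2 h with compound, then LPS (200 ng/mL) for 20 h. iNOS and COX-2 protein assessed by Western blot.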

RAW264.7 [11] = test: Antiinflammatory activity in LPS-stimulated mouse RAW264.7 cells assessed as reduction in COX-2 level at 10 to 30 uM preincubated for 2 hrs followed by LPS stimulation for 20 hrs by Western blot analysis; assay type: functional, cell-based; conditions: dose 10-30 µM, time 22.0 hrs; method in brief: as §4
HEK-293T [12] = test: Antiinflammatory activity in HEK293T cells transfected with NF-kappaB (unknown origin) assessed as inhibition in NF-kB transcription at 3 to 30 uM preincubated for 2 hrs followed by PMA stimulation for 24 hrs by SEAP reporter gene based Quanti-blue assay; assay type: functional, cell-based; conditions: Homo sapiens, dose 3-30 µM, time 26.0 hrs
Method in brief: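 293T cells on poly-D-lysine-coated wells transfected overnight with pNF-κB-SEAP. Treated with compound for 2 h, then PMA (50 ng/mL) for 24 h. Bay 11-7082 (20 μM) served as NF-κB inhibitor control. SEAP activity read with QUANTI-Blue. Mean ± SEM.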

RAW264.7 [13] = test: Antiinflammatory activity in mouse RAW264.7 cells assessed as inhibition of NF-kappaB translocation from cytosol to nucleus at 30 uM preincubated for 2 hrs followed by LPS stimulation for 2 hrs by immunofluorescence staining analysis; assay type: functional, cell-based; conditions: time 4.0 hrs
Method in brief: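 RAW264.7 cells in glass chamber wells overnight, treated 2 h with compound (30 μM) or Bay (20 μM), then LPS for 2 h. Immunostained for NF-κB p65 with Alexa Fluor 488 secondary; nuclei counterstained with DAPI in antifade medium; fluorescence imaging.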

[14] = biological target: TLR4-MyD88 (Mus musculus) (UniProt Q9QUK6+P22366); test: Inhibition of TLR4-MyD88 interaction in mouse RAW264.7 cells at 30 uM preincubated for 2 hrs followed by LPS stimulation for 24 hrs by co-immunoprecipitation analysis; assay type: cell-based; conditions: time 26.0 hrs
Method in brief: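 RAW264.7 cells treated with compound at 30 μM for 2 h, then LPS (500 ng/mL) for 24 h. Lysates immunoprecipitated with MyD88- or TLR4-specific antibodies on protein A/G agarose beads; immunocomplexes probed by Western blot for TLR4 or MyD88.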

Mus musculus [15] = species on record: Mus musculus; test: Antiinflammatory activity in DNCB-stimulated atopic dermatitis BALB/c mouse model assessed as reduction in ear swelling at 0.5 % pretreated for 30 mins followed by DNCB re-treatment measured after 3 hrs; assay type: functional, organism-based; conditions: time 3.5 hrs
Method in brief: (§5)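 DNCB-induced atopic dermatitis model in mouse ears, lesions peaking day 7 after sensitization; test agent applied at 0.5%. Ear thickness measured daily with a digimatic micrometer; ear lesions photographed. Ear specimens H&E-stained and examined microscopically for epidermal and dermal thickness and inflammatory cell infiltration. Mean ± SEM.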

Mus musculus [16] = species on record: Mus musculus; test: Antiinflammatory activity in DNCB-stimulated atopic dermatitis BALB/c mouse model assessed as reduction in skin lesion at 0.5 % pretreated for 30 mins followed by DNCB re-treatment measured after 3 hrs; assay type: functional, organism-based; conditions: time 3.5 hrs; method in brief: as §5
Mus musculus [17] = species on record: Mus musculus; test: Antiinflammatory activity in DNCB-stimulated atopic dermatitis BALB/c mouse model assessed as reduction in epidermal thickness of ear at 0.5 % pretreated for 30 mins followed by DNCB re-treatment measured after 3 hrs by H and E staining based microscopic analysis; assay type: functional, organism-based; conditions: time 3.5 hrs; method in brief: as §5
Mus musculus [18] = species on record: Mus musculus; test: Antiinflammatory activity in DNCB-stimulated atopic dermatitis BALB/c mouse model assessed as reduction in dermal thickness of ear at 0.5 % pretreated for 30 mins followed by DNCB re-treatment measured after 3 hrs by H and E staining based microscopic analysis; assay type: functional, organism-based; conditions: time 3.5 hrs; method in brief: as §5
Mus musculus [19] = species on record: Mus musculus; test: Antiinflammatory activity in DNCB-stimulated atopic dermatitis BALB/c mouse model assessed as reduction in infiltration of inflammatory cells of ear at 0.5 % pretreated for 30 mins followed by DNCB re-treatment measured after 3 hrs by H and E staining based microscopic analysis; assay type: functional, organism-based; conditions: time 3.5 hrs; method in brief: as §5

Chain of TLR4-MyD88 (Mus musculus) (P22366 whole entry, looked up): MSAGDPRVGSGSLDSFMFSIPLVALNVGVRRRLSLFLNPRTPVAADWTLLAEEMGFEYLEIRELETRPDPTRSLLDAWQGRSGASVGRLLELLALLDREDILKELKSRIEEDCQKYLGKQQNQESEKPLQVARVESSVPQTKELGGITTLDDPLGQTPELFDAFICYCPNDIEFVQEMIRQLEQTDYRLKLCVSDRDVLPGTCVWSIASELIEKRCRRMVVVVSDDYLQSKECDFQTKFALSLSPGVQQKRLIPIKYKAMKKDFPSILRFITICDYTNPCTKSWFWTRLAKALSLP
Chain of TLR4-MyD88 (Mus musculus) (Q9QUK6 whole entry, looked up): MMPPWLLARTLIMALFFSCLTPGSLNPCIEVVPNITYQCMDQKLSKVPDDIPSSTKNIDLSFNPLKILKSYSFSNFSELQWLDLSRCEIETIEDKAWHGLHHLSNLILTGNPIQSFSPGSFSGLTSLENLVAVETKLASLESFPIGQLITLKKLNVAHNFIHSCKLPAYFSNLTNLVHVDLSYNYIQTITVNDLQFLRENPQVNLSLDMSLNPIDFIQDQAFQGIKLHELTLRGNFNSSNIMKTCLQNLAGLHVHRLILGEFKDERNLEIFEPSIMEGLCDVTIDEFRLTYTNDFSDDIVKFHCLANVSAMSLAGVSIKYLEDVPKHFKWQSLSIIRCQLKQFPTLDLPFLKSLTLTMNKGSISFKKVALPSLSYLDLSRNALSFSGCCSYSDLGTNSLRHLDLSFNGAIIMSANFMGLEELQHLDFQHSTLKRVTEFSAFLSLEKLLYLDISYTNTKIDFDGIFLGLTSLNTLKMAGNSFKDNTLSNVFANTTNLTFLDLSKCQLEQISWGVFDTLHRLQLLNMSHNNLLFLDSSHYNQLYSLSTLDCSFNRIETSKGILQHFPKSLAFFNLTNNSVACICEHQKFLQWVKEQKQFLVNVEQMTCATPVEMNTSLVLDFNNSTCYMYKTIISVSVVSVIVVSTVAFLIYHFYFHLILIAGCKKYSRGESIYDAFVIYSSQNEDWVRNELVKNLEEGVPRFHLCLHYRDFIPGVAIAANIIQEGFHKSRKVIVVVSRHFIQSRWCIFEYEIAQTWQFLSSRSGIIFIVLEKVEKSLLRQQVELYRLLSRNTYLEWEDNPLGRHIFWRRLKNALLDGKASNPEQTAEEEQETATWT

SMILES | inhibition at 20 µM (RAW264.7 [1]) | inhibition at 10 µM (RAW264.7 [2]) | also measured
Nc1nc(Cl)nc2c1ncn2C/C=C/c1ccc(F)cc1 | 24.1% | 13.9% | 
Cc1ccc(/C=C/Cn2cnc3c(Cl)ncnc32)cc1 | 12.1% | 13.5% | 
CNc1nc(Cl)nc2c1ncn2C/C=C/c1ccccc1 | 34.7% | 26.8% | 
Nc1nc(Cl)nc2c1ncn2CC1CC1c1ccc(F)cc1 (stereo not given) | 1.56% | -6.22% | inhibition (RAW264.7 [3]): inactive; inhibition (RAW264.7 [4]): inactive
Clc1nc(Cl)c2ncn(C/C=C/c3ccccc3)c2n1 | 34.7% | 22.2% | 
Cc1ccc(/C=C/Cn2cnc3c(NO)nc(Cl)nc32)cc1 | 40.9% | 36.8% | 
CNc1nc(Cl)nc2c1ncn2C/C=C/c1ccc(F)cc1 | 36.5% | 28.2% | 
CNc1nc(Cl)nc2c1ncn2CC1CC1c1ccc(F)cc1 (stereo not given) | 11.9% | 11.2% | 
ONc1nc(Cl)nc2c1ncn2C/C=C/c1ccc(F)cc1 | 17.6% | 4.59% | 
Nc1ncnc2c1ncn2C/C=C/c1ccccc1 | -13.3% | -3.38% | inhibition (RAW264.7 [3]): inactive; inhibition (RAW264.7 [4]): inactive
Nc1nc(Cl)nc2c1ncn2C/C=C/c1ccccc1 | 2.46% | -5.27% | inhibition (RAW264.7 [3]): inactive; inhibition (RAW264.7 [4]): inactive
Fc1ccc(/C=C/Cn2cnc3c(Cl)nc(Cl)nc32)cc1 | 40.5% | 29.3% | 
CNc1ncnc2c1ncn2C/C=C/c1ccc(C)cc1 | -15.7% | -7% | inhibition (RAW264.7 [3]): inactive; inhibition (RAW264.7 [4]): inactive
Nc1ncnc2c1ncn2C/C=C/c1ccc(F)cc1 | -19.3% | -17.1% | inhibition (RAW264.7 [3]): inactive; inhibition (RAW264.7 [4]): inactive
Clc1ncnc2c1ncn2C/C=C/c1ccccc1 | 14.8% | 15.1% | 
CNc1ncnc2c1ncn2C/C=C/c1ccccc1 | 33.4% | 19.3% | 
Fc1ccc(/C=C/Cn2cnc3c(Cl)ncnc32)cc1 | 30.2% | 11.6% | 
Oc1ccc(/C=C/c2cc(O)cc(O)c2)cc1 [RESVERATROL] | 38.6% | 26.6% | IC50 (RAW264.7 [3]): 26.4 µM; Activity (RAW264.7 [5]): Non-Toxic; Activity (HEK-293T [6]): Non-Toxic
Fc1ccc(C2CC2Cn2cnc3c(Cl)nc(Cl)nc32)cc1 (stereo not given) | 17.1% | 4.11% | 
CNc1nc(Cl)nc2c1ncn2C/C=C/c1ccc(C)cc1 | 34.6% | 28.4% | 
Cc1ccc(/C=C/Cn2cnc3c(Cl)nc(Cl)nc32)cc1 | 60.4% | 31.9% | IC50 (RAW264.7 [3]): 6.4 µM; Activity (RAW264.7 [5]): Non-Toxic; Activity (HEK-293T [6]): Non-Toxic; inhibition (RAW264.7 [7]): Active; inhibition (RAW264.7 [8]): Active; inhibition (RAW264.7 [9]): Active; Activity (RAW264.7 [10]): Active; Activity (RAW264.7 [11]): Active; inhibition (HEK-293T [12]): Active; inhibition (RAW264.7 [13]): Active; inhibition [14]: Active; Activity (Mus musculus [15]): Active; Activity (Mus musculus [16]): Active; Activity (Mus musculus [17]): Active; Activity (Mus musculus [18]): Active; Activity (Mus musculus [19]): Active
Cc1ccc(/C=C/Cn2cnc3c(Cl)nc(F)nc32)cc1 | 60.5% | 31.1% | 
ONc1nc(Cl)nc2c1ncn2C/C=C/c1ccccc1 | 51.2% | 57.4% | 
Cc1ccc(/C=C/Cn2cnc3c(N)ncnc32)cc1 | -7.73% | 0.48% | inhibition (RAW264.7 [3]): inactive; inhibition (RAW264.7 [4]): inactive
CNc1ncnc2c1ncn2C/C=C/c1ccc(F)cc1 | 2.9% | 0.97% | 
Cc1ccc(/C=C/Cn2cnc3c(N)nc(Cl)nc32)cc1 | 11.2% | 11.9% | 
Cc1ccc(/C=C/Cn2cnc3c(F)nc(F)nc32)cc1 | 12.1% | 5.88% | 
